Laboratory results published in ChEMBL document CHEMBL4152279, “Synthesis, cytotoxic evaluation and target identification of thieno[2,3-d]pyrimidine derivatives with a dithiocarbamate side chain at C2 position” (Eur J Med Chem, 2018).
Active and inactive are the calls of the source. No cut-off for these calls is given here.

Key:
Sus scrofa [1] = organism: Sus scrofa; assay: Inhibition of taxol binding to porcine tubulin preincubated with tubulin followed by taxol treatment measured after 2 hrs by immunoblot analysis
[2] = biological target: Tubulin beta-3 chain (Homo sapiens) (UniProt Q13509); assay: Binding affinity to tubulin beta-3 in human A549 cells at 0.15 mM after 4 hrs by HPLC-MS based pull down assay relative to control; assay type: cell-based
Sequence of Tubulin beta-3 chain (Homo sapiens) (Q13509 whole entry): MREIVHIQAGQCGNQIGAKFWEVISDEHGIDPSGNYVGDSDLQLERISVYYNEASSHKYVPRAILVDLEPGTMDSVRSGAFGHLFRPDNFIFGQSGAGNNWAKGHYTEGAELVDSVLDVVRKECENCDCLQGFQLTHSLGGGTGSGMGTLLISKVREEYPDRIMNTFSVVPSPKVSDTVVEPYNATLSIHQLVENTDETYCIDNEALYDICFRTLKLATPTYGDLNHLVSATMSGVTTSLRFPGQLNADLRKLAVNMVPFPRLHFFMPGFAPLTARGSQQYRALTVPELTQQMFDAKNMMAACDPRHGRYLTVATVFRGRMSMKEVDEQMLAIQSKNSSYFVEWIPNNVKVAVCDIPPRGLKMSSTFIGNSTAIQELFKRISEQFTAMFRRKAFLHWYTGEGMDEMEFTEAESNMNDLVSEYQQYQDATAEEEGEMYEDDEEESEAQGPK
Outline: (§1)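 A549 lysate in NETN buffer (pH 8.0, 0.5% NP-40) incubated with biotinylated probe (0.15 mM final) 4 h at 4 °C, with biotin or control probe as comparators. Streptavidin Dynabeads 1 h at 4 °C, six NETN washes, proteins eluted by boiling in SDS buffer. After trypsin digestion, identification by LC-MS/MS on Q Exactive HF.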

[3] = biological target: Tubulin alpha-1C chain (Homo sapiens) (UniProt Q9BQE3); assay: Binding affinity to tubulin alpha-1C in human A549 cells at 0.15 mM after 4 hrs by HPLC-MS based pull down assay relative to control; assay type: cell-based; outline: as §1
Sequence of Tubulin alpha-1C chain (Homo sapiens) (Q9BQE3 whole entry, looked up): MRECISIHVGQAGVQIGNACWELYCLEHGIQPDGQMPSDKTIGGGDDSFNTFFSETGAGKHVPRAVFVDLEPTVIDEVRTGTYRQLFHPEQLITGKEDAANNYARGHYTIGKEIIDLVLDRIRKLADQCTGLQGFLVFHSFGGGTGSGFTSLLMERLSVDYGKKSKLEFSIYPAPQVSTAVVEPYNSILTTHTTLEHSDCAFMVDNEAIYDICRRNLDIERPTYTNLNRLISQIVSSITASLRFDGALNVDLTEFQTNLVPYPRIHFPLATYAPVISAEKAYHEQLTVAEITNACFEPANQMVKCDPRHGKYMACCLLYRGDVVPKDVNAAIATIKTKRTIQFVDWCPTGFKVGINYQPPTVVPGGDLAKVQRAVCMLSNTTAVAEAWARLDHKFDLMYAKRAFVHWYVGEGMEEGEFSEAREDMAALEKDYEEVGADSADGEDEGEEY

Sus scrofa [4] = organism: Sus scrofa; assay: Inhibition of colchicine binding to porcine tubulin treated 2 hrs post colchicine treatment by pull down assay
Outline: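 Porcine neuronal tubulin was preincubated with excess taxol, colchicine, vinblastine or nocodazole for 2 h at 4 °C. Biotinylated probe was then added in NETN buffer, followed by streptavidin Dynabead pull-down for 1 h at 4 °C and six washes. Bound α-tubulin was detected by SDS–PAGE and immunoblot. Three independent experiments.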

[5] = biological target: T1, ATP-dependent RNA helicase DDX1 (Homo sapiens) (UniProt Q92499); assay: Binding affinity to DDX1 in human A549 cells at 0.15 mM after 4 hrs by HPLC-MS based pull down assay relative to control; assay type: cell-based; outline: as §1
T1 sequence (whole entry): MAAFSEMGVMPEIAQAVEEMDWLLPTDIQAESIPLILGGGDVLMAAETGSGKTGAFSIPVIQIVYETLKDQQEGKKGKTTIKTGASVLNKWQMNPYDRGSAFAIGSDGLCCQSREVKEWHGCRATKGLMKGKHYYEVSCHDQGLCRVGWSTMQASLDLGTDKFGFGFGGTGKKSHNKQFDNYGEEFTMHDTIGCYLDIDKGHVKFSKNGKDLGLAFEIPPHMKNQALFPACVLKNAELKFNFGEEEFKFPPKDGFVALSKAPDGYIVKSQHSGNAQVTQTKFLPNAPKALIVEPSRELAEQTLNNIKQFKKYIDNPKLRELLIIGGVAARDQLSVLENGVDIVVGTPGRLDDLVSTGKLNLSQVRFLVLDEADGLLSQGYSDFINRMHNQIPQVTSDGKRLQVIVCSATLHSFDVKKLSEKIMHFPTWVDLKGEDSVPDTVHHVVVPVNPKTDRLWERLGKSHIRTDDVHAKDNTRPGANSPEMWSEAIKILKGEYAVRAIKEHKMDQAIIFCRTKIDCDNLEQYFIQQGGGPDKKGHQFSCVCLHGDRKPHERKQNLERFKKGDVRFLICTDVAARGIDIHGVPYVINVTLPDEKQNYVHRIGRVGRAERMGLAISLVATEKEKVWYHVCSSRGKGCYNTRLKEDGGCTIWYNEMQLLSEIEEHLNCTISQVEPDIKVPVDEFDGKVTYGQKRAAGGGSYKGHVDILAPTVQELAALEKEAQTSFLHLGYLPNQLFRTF

[6] = biological target: T2, RNA-binding protein EWS (Homo sapiens) (UniProt Q01844); assay: Binding affinity to RNA-binding protein EWS in human A549 cells at 0.15 mM after 4 hrs by HPLC-MS based pull down assay relative to control; assay type: cell-based; outline: as §1
T2 sequence (whole entry): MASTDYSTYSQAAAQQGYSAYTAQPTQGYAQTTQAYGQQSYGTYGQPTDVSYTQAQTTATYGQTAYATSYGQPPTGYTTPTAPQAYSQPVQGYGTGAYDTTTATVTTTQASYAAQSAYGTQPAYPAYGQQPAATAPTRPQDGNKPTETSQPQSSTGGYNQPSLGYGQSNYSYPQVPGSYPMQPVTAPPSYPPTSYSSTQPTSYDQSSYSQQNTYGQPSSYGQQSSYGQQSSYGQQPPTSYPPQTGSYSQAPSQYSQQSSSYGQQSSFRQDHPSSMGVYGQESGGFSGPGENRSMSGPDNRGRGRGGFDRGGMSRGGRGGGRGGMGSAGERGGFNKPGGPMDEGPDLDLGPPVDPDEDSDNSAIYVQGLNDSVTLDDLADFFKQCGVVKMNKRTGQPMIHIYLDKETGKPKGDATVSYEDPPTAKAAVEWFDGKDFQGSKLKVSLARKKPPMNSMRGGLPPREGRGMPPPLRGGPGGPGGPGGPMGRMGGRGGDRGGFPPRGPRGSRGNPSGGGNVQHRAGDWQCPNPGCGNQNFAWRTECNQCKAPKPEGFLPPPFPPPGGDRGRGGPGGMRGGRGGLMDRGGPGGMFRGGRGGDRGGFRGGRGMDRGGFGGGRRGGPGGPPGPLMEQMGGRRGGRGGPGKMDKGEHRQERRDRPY

Sus scrofa [7] = organism: Sus scrofa; assay: Inhibition of colchicine binding to porcine tubulin preincubated with tubulin followed by colchicine treatment measured after 2 hrs by immunoblot analysis

inhibition (Sus scrofa [1]): inactive
Activity [2]: 16.7%
Activity [3]: 16.6%
inhibition (Sus scrofa [4]): Active
Activity [5]: 38.8%
Activity [6]: 55.8%
inhibition (Sus scrofa [7]): Active
Structure (SMILES): Cc1cc2c(=O)[nH]c(CSC(=S)N(CCCNC(=O)CCCC[C@@H]3SC[C@@H]4NC(=O)N[C@@H]43)Cc3ccc(C#N)cc3)nc2s1
